Results pooled from the literature.
Compare with care: the assays were run in different laboratories.
Read-out: cell growth or viability

Structure (SMILES)	cell line	assay	setting	quantity	result
Cc1cc(=O)oc2cc(OCCCCSC#N)ccc12	T47D	SRB		GI50	2.5 µM
O=c1[nH]ncc(NN=Cc2cn(-c3ccccc3)nc2-c2cc3ccccc3oc2=O)c1Cl	Jurkat		48 h	CC50	> 40 µM
Cc1ncsc1-c1ccc([C@H](C)NC(=O)[C@@H]2C[C@@H](O)CN2C(=O)[C@@H](NC(=O)CCCS(=O)(=O)NC(=O)c2nc(N3CCc4cccc(C(=O)Nc5nc6ccccc6s5)c4C3)ccc2-c2cnn(CC34CC5CC(CC(C5)C3)C4)c2C)C(C)(C)C)cc1	MOLT-4	MTS	48 h	IC50	0.0083 µM
Cc1c(Cl)c(=O)oc2cc(OCCCCSC#N)ccc12	MIA PaCa-2	SRB		GI50	8.2 µM
Nc1nc(S)nc(O)c1N=Cc1cn(-c2ccccc2)nc1-c1ccc([N+](=O)[O-])cc1	Jurkat		48 h	CC50	> 40 µM
Cc1ncsc1-c1ccc([C@H](C)NC(=O)[C@@H]2C[C@@H](O)CN2C(=O)[C@@H](NC(=O)CCCCCCCS(=O)(=O)NC(=O)c2nc(N3CCc4cccc(C(=O)Nc5nc6ccccc6s5)c4C3)ccc2-c2cc(C#N)n(CC34CC5CC(CC(C5)C3)C4)c2C)C(C)(C)C)cc1	MOLT-4	MTS	48 h	IC50	0.0202 µM
O=C(C[C@@H](C(F)F)n1ccc(F)n1)N1CCC(O)(Cn2cnc3c(cnn3-c3ccc(F)cc3)c2=O)CC1	LNCaP	CCK-8	1.524 nM	viability	90%
Cc1nc(Nc2ncc(C(=O)Nc3c(C)cccc3Cl)s2)cc(N2CC[C@H](O)C2)n1	SU-DHL-2	ATP luminescence	10 µM, 72 h	inhibition	33%
O=c1[nH]ncc(NN=Cc2cn(-c3ccccc3)nc2-c2ccccc2)c1Cl	Jurkat		48 h	CC50	3.66 µM
Cc1ncsc1-c1ccc([C@H](C)NC(=O)[C@@H]2C[C@@H](O)CN2C(=O)[C@@H](NC(=O)CCCCCCCCCCS(=O)(=O)NC(=O)c2nc(N3CCc4cccc(C(=O)Nc5nc6ccccc6s5)c4C3)ccc2-c2cnn(CC34CC5CC(CC(C5)C3)C4)c2C)C(C)(C)C)cc1	MOLT-4	MTS	48 h	IC50	0.0341 µM
Cc1nc(NC(=O)N2CCC[C@H]2C(N)=O)sc1-c1ccnc(C(C)(C)C(F)(F)F)c1	TCC-SUP	ATP luminescence	5 days	EC50	3.07 µM
Nc1nc(S)nc(O)c1N=Cc1cn(-c2ccccc2)nc1-c1ccc(Cl)cc1	Jurkat		48 h	CC50	> 20 µM
Cc1ncsc1-c1ccc([C@H](C)NC(=O)[C@@H]2C[C@@H](O)CN2C(=O)[C@@H](NC(=O)CCCCCC(=O)N2CCN(CC[C@H](CSc3ccccc3)Nc3ccc(S(=O)(=O)NC(=O)c4ccc(N5CCN(CC6=C(c7ccc(Cl)cc7)CCC(C)(C)C6)CC5)cc4)cc3S(=O)(=O)C(F)(F)F)CC2)C(C)(C)C)cc1	MOLT-4	MTS	48 h	IC50	0.0771 µM
C=C(NC(=O)C(=C)NC(=O)c1csc(C2=N[C@@H]3c4csc(n4)[C@H]4NC(=O)c5csc(n5)[C@H]([C@](C)(O)[C@@H](C)O)NC(=O)[C@H]5CSC(=N5)/C(=C/C)NC(=O)[C@H]([C@@H](C)O)NC(=O)c5csc(n5)[C@]3(CC2)NC(=O)[C@H](C)NC(=O)C(=C)NC(=O)[C@H](C)NC(=O)[C@H]([C@@H](C)CC)N[C@@H]2C=Cc3c([C@H](C)O)cc(nc3[C@H]2O)C(=O)O[C@@H]4C)n1)C(N)=O	LNCaP			EC50	4.4 µM
